pIC50: −log10 of the molar value. Activity calls are given as the source filed them. No cut-off for these calls is given here.
Columns and labels:
Plasmodium falciparum = assay: Antimalarial activity against chloroquine-resistant and mefloquine-sensitive Plasmodium falciparum W2 infected in human O-positive erythrocytes assessed as inhibition of parasite growth by [3H]hypoxanthine incorporation assay; format: functional, organism-based
Procedure, shortened: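 Compounds were tested at several concentrations, diluted in 4% DMSO/RPMI without hypoxanthine, with mefloquine as control. Growth was measured by 3H-hypoxanthine uptake versus untreated wells. Triplicate, means ± SD of three independent experiments.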

[1] = Selectivity index, ratio of LC50 for mouse splenocytes to IC50 for chloroquine-resistant and mefloquine-sensitive Plasmodium falciparum W2
Procedure, shortened: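 SI = splenocyte LC50 (3H-thymidine assay) divided by W2 P. falciparum IC50 (3H-hypoxanthine assay), each from three independent experiments.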

[2] = Cytotoxicity against BALB/c mouse splenocytes assessed as [3H]thymidine incorporation after 24 hrs by beta counting; format: cell-based, Splenocyte; settings: read-out: LC50
Procedure, shortened: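 BALB/c splenocytes, 6 × 10^5 cells/well, in DMEM + 10% FCS + 50 μg/mL gentamycin. Compounds were tested at five concentrations in triplicate. 3H-thymidine (1 μCi/well) was added, followed by 24 h at 37 °C, 5% CO2, then β-counting. Cytotoxicity was taken relative to untreated cultures and LC50 derived. Means ± SD of three experiments.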

Plasmodium berghei [3] = assay: Antimalarial activity against Plasmodium berghei NK65 infected in mouse assessed as reduction of parasitemia level at 50 to 100 mg/kg, ip qd for 4 days by optical microscopy analysis; format: functional, organism-based
Procedure, shortened: (§1)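 Male Swiss mice (5-week-old, SPF), groups of five, infected with P. berghei NK65 (line kept by weekly ip blood passage of 10^6 infected RBC). Dosing ip, 200 μL, daily for four consecutive days from the first day of infection, in saline + 10% DMSO. Comparators were chloroquine 50 mg/kg and 10% DMSO/saline mock. Survival was monitored to day 24.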

Plasmodium berghei [4] = assay: Antimalarial activity against Plasmodium berghei NK65 infected in mouse assessed as reduction of host mortality at 50 to 100 mg/kg, ip qd for 4 days measured on day 7; format: functional, organism-based; procedure, shortened: as §1
Plasmodium berghei [5] = assay: Antimalarial activity against Plasmodium berghei NK65 infected in mouse assessed as reduction of parasitemia level at 50 mg/kg, ip qd for 4 days by optical microscopy analysis; format: functional, organism-based; parameters: dose 50 mg/kg
Procedure, shortened: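 Male SPF Swiss mice, 5 weeks old, infected with P. berghei NK65 (line kept by weekly ip blood passage of 10^6 infected RBC). Groups of five were dosed ip daily for 4 days from the first day of infection, in 200 μL saline plus 10% DMSO. Chloroquine 50 mg/kg and vehicle served as controls. Parasitemia was counted by microscopy on methanol-fixed, fast-panoptic-stained blood smears on days 4–8. Reduction was calculated versus vehicle. Two replicate experiments were run.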

Plasmodium berghei [6] = assay: Antimalarial activity against Plasmodium berghei NK65 infected in mouse assessed as reduction of parasitemia level at 50 to 100 mg/kg, ip qd for 4 days measured on day 8 postinfection by optical microscopy analysis; format: functional; parameters: scale not given: the % may be the effect or the level left; settings: dose mg/kg 50-100; route intraperitoneal; procedure, shortened: as §1
Plasmodium berghei [7] = assay: Antimalarial activity against Plasmodium berghei NK65 infected in mouse assessed as reduction of host mortality at 100 mg/kg, ip qd for 4 days measured on day 24 postinfection; format: functional; parameters: scale not given: the % may be the effect or the level left; settings: route intraperitoneal; procedure, shortened: as §1

Compound | pIC50 (Plasmodium falciparum) | Ratio LC50/IC50 [1] | CC50 at 24 h [2] [µM] | Activity (Plasmodium berghei [3]) | Activity (Plasmodium berghei [4]) | Activity (Plasmodium berghei [5]) | Activity (Plasmodium berghei [6]) [%] | Activity (Plasmodium berghei [7]) [%]
C[C@]12C(=O)C=CC=C1[C@@H](O)C[C@@H]1[C@@H]2CC[C@@]2(O)C(=O)O[C@@]3(C)[C@H]4C[C@]5(C)[C@@H](CO[C@@]16O[C@]23[C@H]5C6=O)C(=O)O4 [PHYSALIN G] | 5.17 | 5.6 | 37.5 |  |  |  |  | 
C[C@@]12C[C@H]3OC(=O)[C@@H]1CO[C@]14O[C@]5([C@H]2C1=O)[C@@](O)(CC[C@H]1[C@H]4C[C@H]2O[C@]24CC=CC(=O)[C@]14C)C(=O)O[C@@]35C [PHYSALIN F] | 5.66 | 5.94 | 13.3 | inactive | Active |  |  | 
CCN(CC)CCCC(C)Nc1ccnc2cc(Cl)ccc12 (centres undefined) |  |  |  |  |  | Active |  | 
OC(c1cc(C(F)(F)F)nc2c(C(F)(F)F)cccc12)C1CCCCN1 (centres undefined) [MEFLOQUINE] |  | 238 | 9.5 |  |  |  |  | 
C[C@@]12C[C@H]3OC(=O)[C@@H]1CO[C@@]14O[C@]5([C@H]2C1=O)[C@@](O)(CC[C@H]1[C@H]4C[C@@H](O)[C@@]2(O)CC=CC(=O)[C@]12C)C(=O)O[C@@]35C [PHYSALIN D] | 4.26 | 10.4 | 570 |  |  |  | 65 | 25
C[C@]12C(=O)C=CCC1=CC[C@@H]1[C@@H]2CC[C@]2(O)C(=O)O[C@@]3(C)[C@H]4C[C@]5(C)[C@@H](CO[C@@]16O[C@@]32[C@H]5C6=O)C(=O)O4 [PHYSALIN B] | 5.55 | 12.3 | 33.9 |  |  |  |  | 
